High-throughput results deposited in PubChem by PCMD.
KLK5 inh – kallikrein 5 (human) inhibition; 0.59% of 210,000 active; inhibition, % at 5 µM; Q9Y337; recombinant hK5, fluorogenic AMC substrate cleavage;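 active means inhibition of 40% or more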;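 further: 0% = enzyme controls without compound and 100% = no-enzyme blanks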
Target sequence (Q9Y337 67-293 limits assumed): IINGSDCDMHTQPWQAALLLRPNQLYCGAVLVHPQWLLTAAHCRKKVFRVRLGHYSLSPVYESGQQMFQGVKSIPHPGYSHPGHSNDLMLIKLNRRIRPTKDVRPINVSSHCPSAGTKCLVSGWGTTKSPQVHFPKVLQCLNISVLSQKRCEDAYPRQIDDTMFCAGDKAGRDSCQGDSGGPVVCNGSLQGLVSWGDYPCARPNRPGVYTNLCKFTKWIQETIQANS
FXIa inh – factor XIa (human) inhibition; P03951; purified FXIa, Boc-Glu-Ala-Arg-AMC fluorogenic substrate; inhibition, % at 5 µM; 0.14% of 220,000 active;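 active means inhibition of at least 40%; inactive means inhibition below 40%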;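 further: fluorescence of freed AMC excited at 355 nm; 0% = enzyme without compound and 100% = no enzyme blank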
FXIIa inh – blocks human coagulation factor XIIa protease activity; P00748; purified FXIIa, Boc-QGR-AMC fluorogenic substrate, 2 h; inhibition, % at 5 µM; 0.3% of 220,000 active; AID 800; in the data active means inhibition above about 40%;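 further: 0% = enzyme with no compound and 100% = blank without enzyme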
thrombin 1536 – thrombin (human) inhibition. P00734. alpha-thrombin, Boc-VPR-AMC fluorogenic substrate cleavage. inhibition, % at 5 µM. 0.26% of 220,000 active;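 active means inhibition at or above 40%; inactive means inhibition below 40%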;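 further: 0% = enzyme with no compound and 100% = wells without enzyme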
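signal = AMC fluorescence, 355/460 nm | material = human alpha-thrombin enzyme | control set = enzyme without compound as high, wells lacking enzyme as low | times = reaction at room temperature | read-out basis = percent inhibition scaled between no-compound controls and no-enzyme blanks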
The depositor's hits bear a star. Sampled rows, rich in hits. Any-hit rate of the full collection: about 1%.

CNC(=O)c1[nH]cnc1C(=O)N[C@@H](C)C(=O)OC(C)(C)C was read as KLK5 inh 1, FXIa inh 0, FXIIa inh 9 and thrombin 1536 -4.
Screening CCCN(CCC)S(=O)(=O)c1ccc(C(=O)NNc2nc(-c3ccccc3)c3cc(Br)ccc3n2)cc1 returned KLK5 inh -68, FXIa inh 66*, FXIIa inh 10 and thrombin 1536 3.
For O=C(NCC(c1cccnc1)N1CCN(c2ccc(F)cc2)CC1)OCc1ccccc1 (stereo not given) the results were KLK5 inh 46*, FXIa inh 10, FXIIa inh 14 and thrombin 1536 21.
Screening CCCCc1nnc(NC(=O)COc2ccc3c(C)cc(=O)oc3c2)s1 returned KLK5 inh 112*, FXIa inh 14, FXIIa inh 34 and thrombin 1536 14.
For Cc1nn(C)c(C)c1/C=C(/C(=O)C(C)C)n1cncn1 the results were KLK5 inh 40*, FXIa inh 42*, FXIIa inh 25 and thrombin 1536 7.
`Cc1nn(C)cc1NC(=O)CC12CC3CC(CC(C3)C1)C2` gave KLK5 inh 52*, FXIa inh 4, FXIIa inh 6 and thrombin 1536 1.
For CCN1CCOC(CC(=O)Nc2ccc([N+](=O)[O-])cc2)C1=O (stereo not given) the results were KLK5 inh 4, FXIa inh 2, FXIIa inh 8 and thrombin 1536 1.
CS(=O)(=O)N(CC(=O)N/N=C/c1ccccc1C(=O)O)c1cccc(Cl)c1Cl was read as KLK5 inh 16, FXIa inh 36, FXIIa inh 57* and thrombin 1536 20.
Screening COC(=O)C1=C(C)NC2=C(C(=O)CCC2)C1c1cccs1 (stereo not given) returned KLK5 inh -8, FXIa inh 5, FXIIa inh -4 and thrombin 1536 -1.
`COc1ccc2cc(C3C(C#N)=C(N)OC(C)=C3C(C)=O)c(Cl)nc2c1` (stereo not given) gave KLK5 inh 42*, FXIa inh 21, FXIIa inh 33 and thrombin 1536 27.
Screening O=C1C2C3c4ccccc4C(c4ccccc43)C2C(=O)N1/N=C/c1cccc(O)c1 (stereo not given) returned KLK5 inh 42*, FXIa inh 4, FXIIa inh 24 and thrombin 1536 20.
Screening COc1cc(C(=O)NC(=S)Nc2nccs2)cc(OC)c1OC returned KLK5 inh 4, FXIa inh 1, FXIIa inh 11 and thrombin 1536 0.
`N#Cc1c2n(c3c(=O)n(Cc4ccccc4)cnc13)CCCC2` gave KLK5 inh -21, FXIa inh 15, FXIIa inh 44* and thrombin 1536 9.
Cc1nc2ccccc2c(=O)n1NC(=O)c1cc(Br)ccc1Cl was read as KLK5 inh 43*, FXIa inh 47*, FXIIa inh 22 and thrombin 1536 51*.
Screening CCCNC(=O)N1CCN(c2ncccn2)CC1 returned KLK5 inh 61*, FXIa inh 17, FXIIa inh 19 and thrombin 1536 24.
Screening O=C(CCC1CCCN(c2ncccn2)C1)N1CCN(c2ccccn2)CC1 (stereo not given) returned KLK5 inh 2, FXIa inh 5, FXIIa inh 13 and thrombin 1536 0.
CCOC(=O)NC(=O)CSc1nc2ccc([N+](=O)[O-])cc2[nH]1 was read as KLK5 inh 44*, FXIa inh 31, FXIIa inh 27 and thrombin 1536 14.
Screening CS(=O)(=O)c1ccc2nc(NC(=O)c3ccc(NS(=O)(=O)c4cccc([N+](=O)[O-])c4)cc3)sc2c1 returned KLK5 inh 3, FXIa inh 4, FXIIa inh 12 and thrombin 1536 53*.
For CCOC(=O)CSc1nnc(-c2ccco2)n1-c1ccccc1 the results were KLK5 inh -7, FXIa inh 2, FXIIa inh 11 and thrombin 1536 0.
For COc1cnc(-c2ccccn2)nc1Sc1ccc(F)cc1 the results were KLK5 inh -9, FXIa inh -4, FXIIa inh 3 and thrombin 1536 -6.
O=C(Nc1nnc(-c2ccco2)o1)c1ccc([N+](=O)[O-])s1 was read as KLK5 inh -6, FXIa inh 0, FXIIa inh 7 and thrombin 1536 0.
`Cn1nccc1-c1cc(Cl)cc(Cl)c1O` gave KLK5 inh -7, FXIa inh -8, FXIIa inh 0 and thrombin 1536 73*.
`Nc1[nH]n2c(=O)cc(-c3ccccc3)nc2c1N=Nc1ccc2c(c1)OCO2` gave KLK5 inh 12, FXIa inh 14, FXIIa inh 30 and thrombin 1536 2.
COc1ccc(N2CCN(c3ccc(NC(=O)C4CCCCC4)cc3C#N)CC2)cc1 was read as KLK5 inh 3, FXIa inh 0, FXIIa inh 7 and thrombin 1536 -2.
For Cc1cc(NC(=O)CSc2nc3c(c(=O)n2-c2ccc(Br)cc2)SCC3)no1 the results were KLK5 inh -4, FXIa inh 7, FXIIa inh 16 and thrombin 1536 -1.
Cc1ccc(Cl)cc1N1CCN(c2cccc[n+]2C)CC1 was read as KLK5 inh -20, FXIa inh -3, FXIIa inh -1 and thrombin 1536 -10.
Screening CCCCCC(=O)Nc1cccc(C2=NOC3(C2)C[C@@H](C(N)=O)N(C(=O)c2cc([N+](=O)[O-])cc([N+](=O)[O-])c2C)C3)c1 (stereo not given in full) returned KLK5 inh 14, FXIa inh 40*, FXIIa inh 24 and thrombin 1536 14.
For O=C(Nc1cc(C(F)(F)F)ccc1-n1cnc2ccccc21)c1ccccc1 the results were KLK5 inh -4, FXIa inh 4, FXIIa inh 10 and thrombin 1536 0.
CCC(C)NCCOCCOc1ccc(C)cc1OC (stereo not given) was read as KLK5 inh -4, FXIa inh 19, FXIIa inh 11 and thrombin 1536 2.
`COc1ccc2c(c1)C(SCC(=O)NCCc1ccc(Cl)cc1)CC(C)(C)O2` (stereo not given) gave KLK5 inh -14, FXIa inh 6, FXIIa inh 12 and thrombin 1536 0.
For CCC1=NN(C(=O)Cc2ccc([N+](=O)[O-])cc2)C(O)(C(F)(F)F)C1 (stereo not given) the results were KLK5 inh 25, FXIa inh 28, FXIIa inh 56* and thrombin 1536 22.
`Cc1nn(-c2ccccc2)c(N)c1C(O)(C(F)(F)F)C(F)(F)F` gave KLK5 inh 42*, FXIa inh 5, FXIIa inh 24 and thrombin 1536 26.
COc1cccc(CNc2ccc(S(N)(=O)=O)cc2)c1OC was read as KLK5 inh 31, FXIa inh 6, FXIIa inh 107* and thrombin 1536 18.
Screening O=C(Nc1ccccc1)N1CCN(c2ncccn2)CC1 returned KLK5 inh -11, FXIa inh 0, FXIIa inh 13 and thrombin 1536 -6.
Screening COc1cccc2sc(NC(=O)c3ccc(S(=O)(=O)N4CCOCC4)cc3)nc12 returned KLK5 inh 32, FXIa inh 16, FXIIa inh 41* and thrombin 1536 19.
For C=CCn1c(SCc2ccccc2)nnc1-c1cccnc1 the results were KLK5 inh -36, FXIa inh -12, FXIIa inh 8 and thrombin 1536 1.
Screening O=C(O)C1CCN(c2ccc(Cl)nn2)CC1 returned KLK5 inh 1, FXIa inh -2, FXIIa inh 9 and thrombin 1536 55*.
`COC(=O)c1ccc(NC(=O)CC2C(=O)N(C)C(=S)N2Cc2ccc(S(N)(=O)=O)cc2)cc1` (stereo not given) gave KLK5 inh 54*, FXIa inh 31, FXIIa inh 22 and thrombin 1536 18.
